The source of these data is PubChem BioAssay AID1242 (PCMD, 2008).

Out of some 120,000 compounds screened, about 20 (0.02%) were called active.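 How the source made its calls: active means inhibition above 30.3% in the primary screen of four-compound pools, then above 30% when the compound was retested; inconclusive means passed the primary limit but could not be retested; inactive means the rest.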 Shown is part of a subset that was picked to be rich in actives.

The assay is described as follows: Candida albicans biofilm persister killing – 4-compound mixtures, primary screen (AID 1242).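 Further: compounds exposed to preformed 24 h biofilms for 48 h; 0% = untreated biofilm control and 100% = clotrimazole plus chlorhexidine kill blank.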 The settings on record: C. albicans biofilm persisters + clotrimazole, fluorescence viability, primary screen in compound mixtures, stronger effect = higher value. The essentials:
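Test system: C. albicans biofilms. Buffer or medium: RPMI/MOPS medium, pH 7.0. Timing: 48 h compound exposure at 37 °C. Technique: Alamar Blue fluorescence. Evaluation: percent inhibition of biofilm viability.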

On to `CC(=O)Nc1ccc(S(=O)(=O)NC2(C(F)(F)F)C(=O)NC(C)=C2C#N)cc1` (stereo not given), for which the inhibition (at 7.6 µM unless noted) was 25.1% (inactive). Take `O=C(Nc1nnc(C2CC2)s1)C1=NN(C2CCS(=O)(=O)C2)C(=O)CC1` (stereo not given): under “at 7.6 µM unless noted”, the inhibition is 7.46% (inactive). On the same count and under the same terms, the result for `COc1cccc(/C=C/C(=O)Nc2ccc3c(c2)OCCO3)c1` reads 21.2% (inactive); that for `O=C(CC1CCCCC1)NCc1ccc(F)cc1`, 14.7% (inactive). The same measure, in the same setting: the result for `Cc1ccc(CN2CCN(Cc3ccc(OCCO)cc3)CC2CCO)o1` (stereo not given) reads 19.8% (inactive); that for `COC(=O)c1cc(C(=O)OCC(=O)Nc2cc(C)on2)cc([N+](=O)[O-])c1`, 19.1% (inactive); that for `Cc1nc(=O)c(-c2ccccc2)c(C)n1-c1ccc(Br)cc1`, 15.2% (inactive). The same measure, in the same setting: the result for `O=C(CCc1ccccc1)NCCc1cccs1` reads 19.8% (inactive); that for `Cc1ccc(C(=O)NNc2ncnc3ccccc23)cc1`, 25.7% (inactive). For the compound `CCOC(=O)C1CCN(c2ncnc3c2c(-c2ccccc2)cn3-c2ccc(C)cc2)CC1`, the inhibition (at 7.6 µM unless noted) was 10.1% (inactive). As for `O=C1CC(Cc2ccc(Cl)cc2)C(=O)N1c1cc(Cl)ccn1` (stereo not given), the inhibition (at 7.6 µM unless noted) was 15.9% (inactive). On the same count and under the same terms, the same measure for `CCc1ccccc1NC(=O)CSc1nnc(CCNC(=O)OC(C)(C)C)o1`: 24.5% (inactive); for `O=C(O)c1cccc(NC(=O)c2cc(-c3cccc(Cl)c3)nc3ccccc23)c1`: 16.3% (inactive). For the compound `Cn1cnnc1SCC(=O)Nc1ccc(N2CCOCC2)cc1`, under “at 7.6 µM unless noted”, the inhibition was 1.33% (inactive). `COc1c(C)cc(C(=O)C2CCCN(S(=O)(=O)c3c(C)noc3C)C2)cc1C` (stereo not given): the inhibition (at 7.6 µM unless noted) is 2.3% (inactive).

Regarding `COc1cc(N2C(=O)c3ccccc3C2=O)c(Cl)cc1C(=O)OCC(=O)N1CCOCC1`, the inhibition (at 7.6 µM unless noted) was 3.87% (inactive). Same read-out and setting: the same measure for `COc1ccc(CCNC(=O)C(=O)Nc2ccc3nc4n(c(=O)c3c2)CCCCC4)cc1OC`: 5.01% (inactive).

Turning to `O=C(O)c1ccc(/C=N/NC(=S)NCc2ccccc2)cc1`, for the setting “at 7.6 µM unless noted”, the inhibition is 10.6% (inactive).

Regarding `COc1ccc(-c2[nH]ncc2CN(Cc2nccn2C)C(C)C)cc1F`, the inhibition (at 7.6 µM unless noted) is 6.59% (inactive). Take `Cc1ccc(NC(=O)c2ccccn2)cc1S(=O)(=O)N1CCOCC1`: the inhibition (at 7.6 µM unless noted) is 7.29% (inactive). The same measure, in the same setting: the result for `Cc1ccc(NC(=S)N(CCN(C)C)Cc2cccs2)cc1C` reads 17.2% (inactive); that for `O=[N+]([O-])c1cccc2ncccc12`, 12.4% (inactive); that for `COc1cccc(N2C(=O)CC(N3CCc4ccccc4C3)C2=O)c1` (stereo not given), 17.8% (inactive). The same measure, in the same setting: the result for `CCOc1cc(NC(=S)NCc2ccco2)c(OCC)cc1NC(=O)c1ccco1` reads 2.67% (inactive); that for `N/C(=N\OC(=O)c1ccc2c(c1)OCO2)c1ccc(Br)cc1`, 8.49% (inactive). With `CC(=O)Cn1ncc(N2CCOCC2)c(Br)c1=O`, under “at 7.6 µM unless noted”, the inhibition is -3.05% (inactive). As for `Cn1nnnc1SCC(=O)NNC(=O)c1ccc(Br)cc1`, the inhibition (at 7.6 µM unless noted) is 11.2% (inactive). In the case of `CCCCN(C(=O)COc1ccc(NC(C)=O)cc1)C1CCS(=O)(=O)C1` (stereo not given), the inhibition (at 7.6 µM unless noted) is 12.9% (inactive). On to `O=C(c1cn2ccccc2n1)N1CCc2c([nH]c3ccccc23)C1c1ccccn1` (stereo not given), for which, where the note is “at 7.6 µM unless noted”, the inhibition is 0.31% (inactive). Still for that read-out and setting: the same measure for `O=c1[nH]c(N2CCN(Cc3ccc4c(c3)OCO4)CC2)nc2c1CCCC2`: 6.65% (inactive); for `CCOC(=O)c1c(-c2cccc(N)c2)cn2ccccc12`: 6.08% (inactive). On to `O=C(Nc1ccc2c(c1)C(=O)OC2)Nc1cccc2ccccc12`, for which the inhibition (at 7.6 µM unless noted) is -1.47% (inactive). For `CC(Oc1ccc(Br)cc1Br)C(=O)NC1CCCC1` (stereo not given), the inhibition (at 7.6 µM unless noted) is 19.2% (inactive).

Consider `COc1ccc(CC(=O)NCC(=O)N/N=C/c2cc(Br)ccc2OC)cc1`, for which, under “at 7.6 µM unless noted”, the inhibition is 19.3% (inactive). For the compound `CCOC(=O)/C(C#N)=C/c1ccc(N2CCCCC2)cc1`, the inhibition (at 7.6 µM unless noted) is 16.2% (inactive). For the compound `CCc1ccc(Nc2nnc(SCC(=O)c3ccc4c(c3)NC(=O)CO4)s2)cc1`, the inhibition (at 7.6 µM unless noted) was 10.2% (inactive). Regarding `COc1ccc(C(=O)OCC(=O)NCC2CCCO2)cc1[N+](=O)[O-]` (stereo not given), the inhibition (at 7.6 µM unless noted) is 12.1% (inactive).

Regarding `CN(c1ccccc1)S(=O)(=O)c1cc(C(=O)OCC(=O)N2CCN(C(=O)c3ccco3)CC2)ccc1Cl`, for the setting “at 7.6 µM unless noted”, the inhibition was 13.3% (inactive). Same read-out and setting: the same measure for `COc1cc2c(cc1OC)CC1(CCCCC1)N=C2`: 4.41% (inactive); for `Cc1ccc(C2CC(c3cccc(NS(C)(=O)=O)c3)=NN2S(C)(=O)=O)cc1` (stereo not given): 16% (inactive). As to `COCCC(=O)Nc1ccc2c(c1)CN(C(=O)CCOC)CC2`, the inhibition (at 7.6 µM unless noted) was 18% (inactive). With `CC(C)(C)c1cc(NC(=O)NN2CCOCC2)nn1-c1c(Cl)cc(Cl)cc1Cl`, the inhibition (at 7.6 µM unless noted) was 5.67% (inactive). `C=CCOCCN(C)C1=NS(=O)(=O)c2ccccc21`: the inhibition (at 7.6 µM unless noted) was 3.65% (inactive). For the compound `CN(C)S(=O)(=O)c1cccc(NC(=O)COC(=O)c2cc(=O)[nH]c(=O)[nH]2)c1`, the inhibition (at 7.6 µM unless noted) is 26.1% (inactive).

For the compound `CCOCCCN(C(=O)Cn1nnc(-c2ccc(OC)c(OC)c2)n1)C(CC)C(=O)NC1CCCC1` (stereo not given), under “at 7.6 µM unless noted”, the inhibition was 18.7% (inactive).

In the case of `Cc1cccc(N2CCN(c3ccc(C(N)=O)cc3[N+](=O)[O-])CC2)c1C`, where the note is “at 7.6 µM unless noted”, the inhibition is 16.6% (inactive).

For the compound `CCOC(=O)C1CCN(CCC(=O)Nc2cccc(C)c2)CC1`, the inhibition (at 7.6 µM unless noted) was 9.47% (inactive). On the same count and under the same terms, the same measure for `OCCC1CN(Cc2cccc(OC3CCCC3)c2)CCN1Cc1ccsc1` (stereo not given): 13.6% (inactive); for `CN(C)N(C)C(=O)C(O)(c1ccccc1)c1ccccc1`: 8.15% (inactive); for `CCOc1ccc(NS(=O)(=O)c2ccc(C)c(C(N)=O)c2)cc1`: 13.4% (inactive).

Regarding `CCC(C)(C)NC(=O)/C=C/c1cc(OC)c(OC)c(S(=O)(=O)N2CCc3ccccc32)c1`, where the note is “at 7.6 µM unless noted”, the inhibition is 12.1% (inactive). Turning to `Cc1ccc(S(=O)(=O)/N=C(/Nc2ccc3[nH]c(=O)[nH]c3c2)c2ccccc2)cc1`, the inhibition (at 7.6 µM unless noted) is 25.2% (inactive). On the same count and under the same terms, the result for `CCCCN(CC)CCNC(=O)CCNC(=O)Cn1ccc2ccccc2c1=O` reads 8.03% (inactive). On to `CN(CC(O)COc1ccc(S(=O)(=O)N2CCOCC2)cc1Cl)C1CCCCC1` (stereo not given), for which the inhibition (at 7.6 µM unless noted) was 28.8% (inactive). On the same count and under the same terms, the result for `Nc1nc(NCC2CCCO2)nc(Nc2ccccc2F)c1[N+](=O)[O-]` (stereo not given) reads 13.6% (inactive). Turning to `Cn1nc(C(C)(C)C)c([N+](=O)[O-])c1C(N)=O`, the inhibition is 56.6% (inactive) (at 7.6 µM) and -53.4% (measured here: individual compound retest, at 61 µM). As for `O=C1N(c2ccccc2)C(=Nc2ccccc2)SC12CC2`, for the setting “at 7.6 µM unless noted”, the inhibition was 16.8% (inactive).

In the case of `CCN(CC)CCN(C(=O)c1ccc(N2C(=O)CCC2=O)cc1)c1nc2cc3c(cc2s1)OCO3`, the inhibition (at 7.6 µM unless noted) is 4.15% (inactive).

In the case of `CCC(=O)NC(=S)Nc1ccc(NC(=O)c2ccco2)c(Cl)c1`, the inhibition (at 7.6 µM unless noted) is 2.96% (inactive).
